Compound activity (PubChem BioAssay)
Only some compounds are listed: those with a hit (about 4.6% of all), similar ones and a draw of the others.
TAAR1 ag – human TAAR1 agonists, primary screen, Fluo-8 calcium fluorescence, CHO RD-HGA16 cells; hit rate 0.99% among 360,000; vehicle wells 0%, saturating PEA agonist 100%; activation, % at 3 µM; Trace amine-associated receptor 1 (Homo sapiens), Q96RJ0;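 active = activation above the mean activation of all test compounds in the run plus 3 SD, cut at about 38% in these data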
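Repeats: no replicates (n 1) | Material: CHO-derived RD-HGA16 cells with stable Gα16 and human TAAR1 | Technique: Kinetic Fluo-8 calcium fluorescence | Schedule: 17-24 h seeding, 75 min 37 °C dye, 30 min RT | Evaluation: % activation from peak over basal fluorescence ratio, DMSO-to-PEA scaled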
CHO parental Ca – ATP-evoked calcium signal inhibitors, parental CHO, primary screen, counter-screen for OX1R antagonist project, cell-based, fluorescence, Fluo-8 calcium dye | parental CHO-K1, ATP-induced calcium, Fluo-8 fluorescence | inhibition, % at 5.6 µM | hit rate 0.63% among 330,000 | AID 463079, 2010;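 active = inhibition above that plate's mean sample inhibition plus 3 SD, cut at about 26% in these data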
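Material – parental CHO cells · Reagent – ATP stimulus · Compound – single nominal dose of 5.6 µM per compound · Detection – Fluo-8 fluorescence · Read-out basis – percent inhibition of calcium signal · Controls – ATP-challenged DMSO wells low, unchallenged DMSO wells high · Repeats – no replicates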
GPR7 antag – GPR7 receptor antagonists, primary screen, cell-based, fluorescence, single concentration. Neuropeptides B/W receptor type 1 (Homo sapiens), P48145. AID 1861, 2009. inhibition, % at 4.4 µM. hit rate 1.1% among 290,000. GPR7-expressing cells, fluorescence antagonist assay; in the data active = inhibition above about 16%, passing the limit was not always enough;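 also: cells stimulated with the agonist NPW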
Target sequence (P48145 whole entry, looked up): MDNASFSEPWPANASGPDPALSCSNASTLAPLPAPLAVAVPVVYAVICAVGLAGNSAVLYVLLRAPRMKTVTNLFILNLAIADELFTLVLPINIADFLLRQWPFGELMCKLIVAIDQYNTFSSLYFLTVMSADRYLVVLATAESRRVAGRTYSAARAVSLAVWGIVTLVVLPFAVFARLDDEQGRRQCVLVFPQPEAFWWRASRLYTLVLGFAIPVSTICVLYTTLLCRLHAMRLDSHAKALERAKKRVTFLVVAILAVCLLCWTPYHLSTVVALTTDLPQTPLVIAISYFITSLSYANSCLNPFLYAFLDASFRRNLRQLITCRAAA
OX1R antag-1 – antagonists of human orexin 1 receptor (OX1R). AID 485270, 2010. hit rate 1.8% among 330,000. inhibition, % at 6.6 µM. Orexin/Hypocretin receptor type 1 (Homo sapiens), O43613. OX1R-expressing cells, FRET antagonist read-out; in the data active = inhibition mostly above about 38%, no sharp cut-off; inactive = mostly below about 40%
Target sequence (O43613 whole entry, looked up): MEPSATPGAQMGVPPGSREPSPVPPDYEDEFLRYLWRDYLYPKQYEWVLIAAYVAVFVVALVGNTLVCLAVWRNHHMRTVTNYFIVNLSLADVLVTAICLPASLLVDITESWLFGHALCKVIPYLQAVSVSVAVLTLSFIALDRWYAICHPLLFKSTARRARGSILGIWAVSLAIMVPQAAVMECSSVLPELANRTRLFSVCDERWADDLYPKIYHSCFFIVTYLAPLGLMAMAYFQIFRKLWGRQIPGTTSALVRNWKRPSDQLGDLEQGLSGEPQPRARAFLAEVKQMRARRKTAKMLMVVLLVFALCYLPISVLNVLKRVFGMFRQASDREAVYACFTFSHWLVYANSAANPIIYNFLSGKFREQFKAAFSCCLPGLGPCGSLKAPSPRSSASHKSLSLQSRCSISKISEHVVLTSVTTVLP
TAAR1 antagonist – human TAAR1 antagonists, primary screen, Fluo-8 calcium fluorescence, CHO RD-HGA16 cells | inhibition, % at 3 µM | Trace amine-associated receptor 1 (Homo sapiens), Q96RJ0 | antagonist | hit rate 1.5% among 360,000 | AID 624466, 2012;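 active = inhibition above a per-plate cutoff, the mean inhibition of test compounds on that plate plus 3 SD, cut at about 49% in these data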
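Test system: hTAAR1-expressing CHO RD-HGA16 cells, Gα16-coupled; Probe or stimulus: EC80 β-phenethylamine stimulus; Compound dosing: single nominal final test compound concentration of 3 µM; Timing: 140 s kinetic read after compound, 140 s after agonist; Signal: Fluo-8 calcium-sensitive fluorescence; Measure: % inhibition of agonist calcium response; Controls: DMSO and EC80 PEA controls.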
OX1R antag-2 – OX1R (HCRTR1) antagonists, primary screen, fluorescence, CHO/OX1R cells, Fluo-8 calcium, orexin A; Fluo-8 calcium fluorescence; inhibition, % at 5 µM; hit rate 0.43% among 330,000; AID 434989, 2010;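 active = inhibition above its plate's threshold, mean inhibition of all tested compounds on the plate plus 3 SD, cut at about 37% in these data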
TAAR1 ag conf – human TAAR1 agonists, retest of hits, confirmation, Fluo-8 calcium fluorescence, CHO RD-HGA16 cells; shares compounds with TAAR1 ag; scaled: DMSO 0%, maximal phenethylamine 100%; activation, % at 3 µM; hit rate 82% among 2,400;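 active = activation above a cutoff set at the run's mean compound activation plus 3 SD, cut at about 39% in these data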
Ga16 nonsel ag – nonselective calcium mobilization agonists, CHO-Ga16 cells, counter-screen for hTAAR1 agonist project, cell-based, fluorescence, CHO-Ga16 parental line. shares compounds with TAAR1 ag. Fluo-8 calcium fluorescence; normalized to maximal ATP response, DMSO zero. activation, % at 3 µM. hit rate 50% among 2,400. AID 651787, 2012;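 active = activation above the run cutoff, the mean activation over all tested wells plus 3 SD, cut at about 12% in these data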
TAAR1 desens – TAAR1 desensitization by agonist hits, confirmation, counter-screen for TAAR1 agonist project, cell-based, fluorescence, tachyphylaxis; shares compounds with TAAR1 ag; CHO RD-HGA16 hTAAR1, Fluo-8 calcium, beta-PEA response inhibition; AID 651951, 2012; hit rate 46% among 2,400; inhibition, % at 3 µM;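 active = inhibition above the run cutoff, the mean inhibition of all test compounds plus 3 SD, cut at about 49% in these data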;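 also: beta-PEA stimulus applied at its EC80; loss of beta-PEA calcium signal after compound pretreatment read as receptor desensitization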
Ga16 nonsel ant – inhibition of ATP-evoked calcium response in CHO-Ga16 cells, counter-screen for TAAR1 agonist project, cell-based, fluorescence. hit rate 39% among 2,400. CHO-Ga16 ATP-induced calcium, Fluo-8 fluorescence. shares compounds with TAAR1 ag. AID 651952, 2012. inhibition, % at 3 µM;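 active = inhibition above the plate's mean compound inhibition plus 3 SD, computed per plate, cut at about 22% in these data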
A number is an active result; – = inactive; · = not tested or not shown.

SMILES	TAAR1 ag	CHO parental Ca	GPR7 antag	OX1R antag-1	TAAR1 antagonist	OX1R antag-2	TAAR1 ag conf	Ga16 nonsel ag	TAAR1 desens	Ga16 nonsel ant
C[C@@H]1CN([C@H](C)CO)C(=O)c2cc(Br)cnc2O[C@@H]1CN(C)C(=O)NC1CCCC1	–	·	·	·	–	·	·	·	·	·
COc1cccc(C2NC(=S)NC(C)=C2C(C)=O)c1 (stereo not drawn)	–	·	·	·	–	·	·	·	·	·
O=C(Nc1ccc2oc(-c3cccnc3)nc2c1)c1ccco1	–	–	–	–	–	–	·	·	·	·
CCN(CC)C(=O)CN1C(=O)/C(=C/c2ccccc2)SC1=S	–	–	–	–	–	–	·	·	·	·
O=C(O)CCCC(=O)Nc1nc(-c2ccccc2)cs1	–	–	–	–	–	–	·	·	·	·
CN1C(=O)C2CN(CCc3ccccc3)CNC2N(C)C1=O (stereo not drawn)	·	–	–	–	·	–	·	–	·	–
CC(C)C[C@H](NC(=O)c1ccc(Cl)cc1Cl)C(=O)N1CCC[C@H]1C(=O)NCc1ccccc1	–	·	·	·	–	·	·	·	·	·
O=C(NCc1n[nH]c(=O)c2ccccc12)C1CC(=O)N(c2ccccc2)C1 (stereo not drawn)	–	–	·	–	–	–	·	·	·	·
O=C(Cc1c(F)c(F)c(F)c(F)c1F)Nc1nc(-c2ccccc2)cs1	53.9	48.3	–	47.9	–	–	83.4	32.6	68.7	30.1
CC1Nc2ncnc(N3CCc4ccccc4C3)c2N(Cc2ccc(Br)cc2)C1=O (stereo not drawn)	83	–	·	–	–	–	–	–	–	–
CC1=CC2=NC(=O)/C(=C\c3cc(C)n(-c4ccc(F)cc4)c3C)C(=N)N2O1	43	–	–	–	87	–	–	–	50	38
Cc1c(CNCC(C)c2ccccc2)c(C(=O)O)c(C)n1Cc1ccccc1 (stereo not drawn)	90	–	–	–	–	–	78	–	–	–
O=[N+]([O-])c1c(Nc2ccc(Br)cc2)ccc2nonc12	–	–	–	–	–	–	·	·	·	·
CN1C(=S)N(c2cccnc2)C(=O)/C1=C\c1ccc(C(C)(C)C)cc1	–	–	–	–	–	–	·	·	·	·
CC(C)C[C@H](NC(=O)N1CC(=O)Nc2ccccc21)C(=O)N[C@H](Cc1c[nH]c2ccccc12)C(=O)O	–	–	–	–	–	–	·	·	·	·
C/C(=N\Nc1ccc([N+](=O)[O-])cc1)c1cccc(N)c1	–	–	–	–	–	–	·	·	·	·
OC(CNCc1ccc(Cl)cc1)COc1ccccc1 (stereo not drawn)	–	–	–	–	–	–	·	·	·	·
CC(C)c1ccc(/C=N/NC(=O)c2nnn(-c3nonc3N)c2CN2CCOCC2)cc1	61	–	–	–	–	–	90	54	–	–
CC1(C(=O)NC(=S)NNC(=O)c2ccncc2)CCCCC1	92.5	–	–	–	–	–	69.9	52.4	–	23.0
CC(C)CC(NC(=O)OCc1ccccc1)C(=O)NCC(=O)NCC(=O)OCc1ccccc1 (stereo not drawn)	–	·	·	·	–	·	·	·	·	·
Cc1ccc(/C=N/NC(=O)c2nnn(-c3nonc3N)c2-c2ccc3c(c2)OCO3)s1	81.7	–	–	43.0	–	–	97.2	60.9	–	–
COc1ccc(NC(=O)C2CC(=O)OC2c2ccccc2)cc1 (stereo not drawn)	50.6	–	–	–	–	–	–	–	–	–
COCCCn1c(O)c(/C=C2\N=C(C#N)C(=Nc3ccc(C)cc3)O2)sc1=S	52.0	39.2	–	–	73.8	–	–	14.7	–	25.1
COc1cccc(NC(=O)Cn2nnc(C(=O)Nc3cc(Cl)ccc3OC)c2N)c1	–	–	–	–	–	–	·	·	·	·
Cc1ccccc1CCNC(=O)Cn1nc(C)c2c(C)n(-c3ccccc3)nc2c1=O	50	–	–	–	–	–	53	–	–	–
SMILES	TAAR1 ag	CHO parental Ca	GPR7 antag	OX1R antag-1	TAAR1 antagonist	OX1R antag-2	TAAR1 ag conf	Ga16 nonsel ag	TAAR1 desens	Ga16 nonsel ant
Cc1cccc(C)c1OCC(O)CN1CCc2ccccc2C1 (stereo not drawn)	–	–	·	–	–	–	·	·	·	·
CCCCC(=O)Nc1ccc(C(=O)Nc2ccc(OC)cc2[N+](=O)[O-])cc1	99	–	–	–	76	–	–	–	–	–
CN(C)C1=NC[C@H](Cc2ccccc2)N1CCCC1CCCC1	45	–	·	–	–	–	–	–	–	–
CN1CCCCC(NC(=O)CCCl)C1=O (stereo not drawn)	–	·	·	·	–	·	·	·	·	·
O=C(COc1ccc(F)cc1Br)N1CCc2ccccc21	75.9	–	–	–	82.8	–	–	–	–	–
Cc1cc(C(=O)COC(=O)C2=NNC(=O)CC2)c(C)n1CCc1ccccc1	61	–	–	–	–	–	86	–	76	–
CCOc1ccc(C2=Nn3cnnc3SC2)cc1	–	–	–	–	–	–	·	·	·	·
O=C(Nc1ccccc1)OCCNC(=O)c1cccc(Br)c1	–	–	–	–	–	–	·	·	·	·
CC(C)c1c(C(=O)N/N=C2\CCc3ccccc32)nnn1-c1nonc1N	62	–	–	–	–	–	53	16	–	–
CC(C)(C)OC(=O)N1CC2(CCCCC2)CC1Cc1ccc(C(F)(F)F)cc1 (stereo not drawn)	–	·	·	·	–	·	·	·	·	·
O=C(Nc1cccc(Cl)c1)NN(c1ccccc1)C1CCS(=O)(=O)C1 (stereo not drawn)	–	·	·	·	–	·	·	·	·	·
C[C@H]1CN[C@@H](CCO)/C1=C\c1ccccc1	43.3	·	·	·	–	·	52.5	–	–	–
